# Measurements taken from publication PMC9206500 (Journal of medicinal chemistry, 2021).
# Like-named read-outs stand apart in the source and are kept apart here.
# Key:
# [1] = system: three human malignant melanoma cell lines and three breast cancer cell lines; test: MTS cell proliferation assay, average over the panel; assay type: cell-based; settings: for IC50: read-out: average IC50
# [2] = molecular target: purified porcine brain tubulin (Sus scrofa, UniProt P02554+Q2XVP4); test: Cell-free tubulin polymerization assay; assay type: biochemical; settings: 10 μM, tubulin 3 mg/mL, GTP 1 mM, 1 h
# Sequence of purified porcine brain tubulin (Q2XVP4 whole entry): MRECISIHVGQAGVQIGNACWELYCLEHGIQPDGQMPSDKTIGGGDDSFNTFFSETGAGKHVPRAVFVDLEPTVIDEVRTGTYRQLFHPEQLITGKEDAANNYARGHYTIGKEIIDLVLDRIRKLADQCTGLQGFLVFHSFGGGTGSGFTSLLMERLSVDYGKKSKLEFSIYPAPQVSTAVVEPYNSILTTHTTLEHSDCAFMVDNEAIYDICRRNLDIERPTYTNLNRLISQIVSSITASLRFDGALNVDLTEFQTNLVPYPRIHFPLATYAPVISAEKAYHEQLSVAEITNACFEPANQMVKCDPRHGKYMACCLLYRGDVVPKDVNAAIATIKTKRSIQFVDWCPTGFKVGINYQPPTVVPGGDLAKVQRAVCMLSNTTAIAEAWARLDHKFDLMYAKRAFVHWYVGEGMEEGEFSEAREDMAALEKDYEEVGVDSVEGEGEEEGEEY
# Sequence of purified porcine brain tubulin (P02554 whole entry): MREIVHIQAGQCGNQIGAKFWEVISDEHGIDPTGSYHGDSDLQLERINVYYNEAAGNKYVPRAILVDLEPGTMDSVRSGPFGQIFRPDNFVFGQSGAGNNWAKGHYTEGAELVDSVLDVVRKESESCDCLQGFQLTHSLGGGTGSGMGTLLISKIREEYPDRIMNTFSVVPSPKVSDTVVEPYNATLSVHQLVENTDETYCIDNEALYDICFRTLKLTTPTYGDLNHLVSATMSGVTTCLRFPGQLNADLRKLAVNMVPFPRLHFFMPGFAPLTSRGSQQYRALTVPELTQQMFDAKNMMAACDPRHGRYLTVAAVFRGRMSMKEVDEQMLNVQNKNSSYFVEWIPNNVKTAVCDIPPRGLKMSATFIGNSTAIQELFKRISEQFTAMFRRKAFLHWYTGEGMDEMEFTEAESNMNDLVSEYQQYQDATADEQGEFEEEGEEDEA
# A375/TxR cells [3] = test: Annexin V-FITC/PI apoptosis detection; assay type: cell-based, human; settings: 10 nM, 24 h; untreated […]
# [4] = Liver microsome stability assay, human; settings: for fold improvement of half-life in human liver microsomes: compared to parent compound CH-2-77
# CYP1A = CYP1A (Homo sapiens, UniProt P05177); test: CYP inhibition, CYP1A; assay type: in vitro ADME; settings: at 10 μM, HLM, phenacetin substrate
# Sequence of CYP1A (P05177 whole entry): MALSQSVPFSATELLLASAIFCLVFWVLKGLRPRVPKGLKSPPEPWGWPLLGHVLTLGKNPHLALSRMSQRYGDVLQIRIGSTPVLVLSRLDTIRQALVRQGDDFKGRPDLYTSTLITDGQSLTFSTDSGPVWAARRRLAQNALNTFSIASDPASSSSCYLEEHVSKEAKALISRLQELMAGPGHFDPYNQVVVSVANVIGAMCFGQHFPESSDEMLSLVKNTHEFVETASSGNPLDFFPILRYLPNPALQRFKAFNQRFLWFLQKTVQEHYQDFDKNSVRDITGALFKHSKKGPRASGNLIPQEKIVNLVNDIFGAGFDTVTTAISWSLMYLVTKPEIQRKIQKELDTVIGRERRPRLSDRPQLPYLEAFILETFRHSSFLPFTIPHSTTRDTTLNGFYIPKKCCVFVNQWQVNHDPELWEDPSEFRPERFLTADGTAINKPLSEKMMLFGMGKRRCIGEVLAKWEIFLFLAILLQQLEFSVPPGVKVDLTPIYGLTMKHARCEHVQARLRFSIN
# CYP2B6 = CYP2B6 (Homo sapiens, UniProt P20813); test: CYP inhibition, CYP2B6; assay type: in vitro ADME; settings: at 10 μM, HLM, bupropion substrate
# Sequence of CYP2B6 (P20813 whole entry): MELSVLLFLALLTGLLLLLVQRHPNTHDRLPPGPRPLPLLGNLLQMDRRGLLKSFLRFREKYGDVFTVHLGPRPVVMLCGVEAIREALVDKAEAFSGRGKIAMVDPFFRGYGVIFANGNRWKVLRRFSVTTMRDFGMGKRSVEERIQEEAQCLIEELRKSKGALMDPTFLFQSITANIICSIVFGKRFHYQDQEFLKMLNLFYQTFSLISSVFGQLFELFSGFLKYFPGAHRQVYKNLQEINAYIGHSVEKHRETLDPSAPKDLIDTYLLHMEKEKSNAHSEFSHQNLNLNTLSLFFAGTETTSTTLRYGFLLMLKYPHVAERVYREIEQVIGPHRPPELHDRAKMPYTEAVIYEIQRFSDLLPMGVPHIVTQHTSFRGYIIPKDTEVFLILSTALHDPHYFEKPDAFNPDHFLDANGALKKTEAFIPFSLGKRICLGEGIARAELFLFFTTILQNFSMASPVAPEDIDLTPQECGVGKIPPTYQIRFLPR
# CYP2C9 = CYP2C9 (Homo sapiens, UniProt P11712); test: CYP inhibition, CYP2C9; assay type: in vitro ADME; settings: at 10 μM, HLM, diclofenac substrate
# Sequence of CYP2C9 (P11712 whole entry): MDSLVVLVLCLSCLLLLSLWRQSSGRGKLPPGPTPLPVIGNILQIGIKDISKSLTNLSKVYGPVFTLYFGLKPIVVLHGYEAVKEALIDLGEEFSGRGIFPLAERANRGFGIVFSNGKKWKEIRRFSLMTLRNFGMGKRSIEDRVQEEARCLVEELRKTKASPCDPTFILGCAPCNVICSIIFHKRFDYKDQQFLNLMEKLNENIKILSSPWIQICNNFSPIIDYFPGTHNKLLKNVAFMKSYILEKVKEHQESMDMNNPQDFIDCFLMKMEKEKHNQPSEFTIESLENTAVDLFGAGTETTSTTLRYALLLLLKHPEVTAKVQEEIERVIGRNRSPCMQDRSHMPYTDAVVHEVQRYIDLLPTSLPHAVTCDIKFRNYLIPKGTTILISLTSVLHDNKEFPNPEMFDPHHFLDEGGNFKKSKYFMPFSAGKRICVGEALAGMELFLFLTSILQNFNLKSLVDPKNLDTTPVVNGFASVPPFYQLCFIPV
# CYP2C19 = CYP2C19 (Homo sapiens, UniProt P33261); test: CYP inhibition, CYP2C19; assay type: in vitro ADME; settings: at 10 μM, HLM, omeprazole substrate
# Sequence of CYP2C19 (P33261 whole entry): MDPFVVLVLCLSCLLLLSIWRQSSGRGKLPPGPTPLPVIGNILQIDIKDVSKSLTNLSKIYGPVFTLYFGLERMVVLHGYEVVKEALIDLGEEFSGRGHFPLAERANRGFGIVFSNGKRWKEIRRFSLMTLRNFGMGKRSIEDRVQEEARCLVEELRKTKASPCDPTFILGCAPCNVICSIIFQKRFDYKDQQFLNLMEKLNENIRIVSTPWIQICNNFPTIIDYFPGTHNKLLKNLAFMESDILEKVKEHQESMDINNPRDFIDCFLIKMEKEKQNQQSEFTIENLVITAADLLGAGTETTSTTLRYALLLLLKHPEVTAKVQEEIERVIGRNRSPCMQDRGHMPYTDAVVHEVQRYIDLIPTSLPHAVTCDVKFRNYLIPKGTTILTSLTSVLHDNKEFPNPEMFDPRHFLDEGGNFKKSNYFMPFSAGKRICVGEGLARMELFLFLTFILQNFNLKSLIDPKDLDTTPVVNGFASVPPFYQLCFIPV
# CYP2D6 = CYP2D6 (Homo sapiens, UniProt P10635); test: CYP inhibition, CYP2D6; assay type: in vitro ADME; settings: at 10 μM, HLM, dextromethorphan substrate
# Sequence of CYP2D6 (P10635 whole entry): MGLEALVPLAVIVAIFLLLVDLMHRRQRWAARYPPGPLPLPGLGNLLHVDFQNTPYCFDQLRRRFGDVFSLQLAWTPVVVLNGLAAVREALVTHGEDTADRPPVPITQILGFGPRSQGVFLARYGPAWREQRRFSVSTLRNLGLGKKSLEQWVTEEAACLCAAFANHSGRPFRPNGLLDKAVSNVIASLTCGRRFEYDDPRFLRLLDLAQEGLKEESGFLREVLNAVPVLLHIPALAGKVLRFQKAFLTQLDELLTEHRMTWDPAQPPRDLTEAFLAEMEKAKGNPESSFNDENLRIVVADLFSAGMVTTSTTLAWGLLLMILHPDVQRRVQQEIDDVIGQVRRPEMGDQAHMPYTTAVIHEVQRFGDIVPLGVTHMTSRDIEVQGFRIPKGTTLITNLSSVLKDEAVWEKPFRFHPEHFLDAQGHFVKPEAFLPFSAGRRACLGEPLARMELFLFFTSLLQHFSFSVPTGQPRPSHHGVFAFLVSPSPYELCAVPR
# CYP3A = test: CYP inhibition, CYP3A; assay type: in vitro ADME, human; settings: at 10 μM, HLM
# TA98 = test: AMES fluctuation test, TA98; set-up: species or system bacteria; settings: strain TA98
# A100 = test: AMES fluctuation test, A100; set-up: species or system bacteria; settings: strain A100
# TA1535 = test: AMES fluctuation test, TA1535; set-up: species or system bacteria; settings: strain TA1535
# TA1537 = test: AMES fluctuation test, TA1537; set-up: species or system bacteria; settings: strain TA1537
# A375/TxR cells [5] = test: Cell cycle analysis by flow cytometry; assay type: cell-based, human; settings: 24 h; controls 10 nM, 60c 2.5, 5, 10 nM
# A375/TxR xenograft [6] = test: A375/TxR xenograft antitumor efficacy; assay type: in vivo, NSG mice; settings: for average tumor weight: vehicle 2.0 g; for tumor necrosis (H&E of excised tumors): 60c 10 and 20 mg/kg, paclitaxel 10 mg/kg
# Procedure, shortened: (§1)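 Hosts were NSG mice aged 5–6 weeks. At ~100 mm3 mice were randomized by weight and volume into four groups (3 male + 3 female each). Test compound vehicle was PEG300:Tween 80:saline 3:1:6. Dosing was IP three times weekly. The study ended when vehicle tumors neared ~1000 mm3.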
# A375/TxR xenograft [7] = test: Spontaneous metastasis in A375/TxR xenograft model; assay type: in vivo, NSG mice; settings: for mice that developed liver metastases: n = 6
# Procedure, shortened: as §1
# [8] = Systemic toxicity in A375/TxR tumor-bearing mice; assay type: in vivo, NSG mice; settings: for histology of major organs (lung, liver, kidney, heart, spleen), H&E: paclitaxel 10 mg/kg, 60c 10 or 20 mg/kg IP
# Procedure, shortened: as §1
# M14/LCC6MDR1 = test: MTS cell proliferation assay, M14/LCC6MDR1; assay type: cell-based; settings: Homo sapiens, 72 h, read-out: IC50, M14/LCC6MDR1
# MDA-MB-231 = test: MTS cell proliferation assay, MDA-MB-231; assay type: cell-based, human; settings: read-out: IC50 ± SEM, MDA-MB-231, breast cancer cell line, 72 h, n = 4
# MDA-MB-453 = test: MTS cell proliferation assay, MDA-MB-453; assay type: cell-based, human; settings: read-out: IC50 ± SEM, MDA-MB-453, breast cancer cell line, 72 h, n = 4
# SKBR3 = test: MTS cell proliferation assay, SKBR3; assay type: cell-based, human; settings: read-out: IC50 ± SEM, SKBR3, breast cancer cell line, 72 h, n = 4
# A375 = test: MTS cell proliferation assay, A375; assay type: cell-based, human; settings: read-out: IC50 ± SEM, A375, melanoma cell line, 72 h, n = 4
# M14 = test: MTS cell proliferation assay, M14; assay type: cell-based, human; settings: read-out: IC50 ± SEM, M14, melanoma cell line, 72 h, n = 4
# RPMI7951 = test: MTS cell proliferation assay, RPMI7951; assay type: cell-based, human; settings: read-out: IC50 ± SEM, RPMI7951, melanoma cell line, 72 h, n = 4
# [9] = Liver microsome stability assay, mouse; settings: 0.5 mg/mL protein, 10 μM compound, NADPH
compound,measurement,setting,value
"COc1cc(C(=O)c2cccc(-c3ccc(C)cc3)n2)cc(OC)c1OC [CH-2–1, (6-(p-Tolyl)pyridin-2-yl)(3,4,5-trimethoxyphenyl)methanone, reference compound]",IC50,[1]; Homo sapiens,3.7 nM
COc1cc(C(=O)c2cccc(-c3ccc(C)c(O)c3)n2)cc(OC)c1OC [CH-2–77],IC50,[1]; Homo sapiens,2.5 nM
same,effect on tubulin polymerization,[2],interfered with tubulin polymerization
same,apoptotic cells,A375/TxR cells [3],51.1%
"COc1cc(C(=O)c2cccc(-c3ccc(N(C)C)cc3)n2)cc(OC)c1OC [Compound 4c, (6-(4-(Dimethylamino)phenyl)pyridin-2-yl) (3,4,5-trimethoxyphenyl)methanone]",IC50,[1]; Homo sapiens,48.7 nM
same,fold reduction in antiproliferative activity,"[1]; compared to CH-2–1, average IC50",13 fold
"COc1cc(C(=O)c2cccc(-c3ccc(C)cc3)n2)cc2c1OCCO2 [Compound 10, (8-Methoxy-2,3-dihydrobenzo[b][1,4]dioxin-6-yl)(6-(p-tolyl)-pyridin-2-yl)methanone]",IC50,[1]; Homo sapiens,3.8 nM
"CCc1c(OC)cc(C(=O)c2cccc(-c3ccc(C)c(O)c3)n2)cc1OC [Compound 13, (4-Ethyl-3,5-dimethoxyphenyl)(6-(3-hydroxy-4-methylphenyl)-pyridin-2-yl)methanone]",IC50,[1]; Homo sapiens,18.3 nM
"COc1cc(-c2n[nH]c3ccc(-c4ccc(C)c(O)c4)nc23)cc(OC)c1OC [Compound 22, 2-Methyl-5-(3-(3,4,5-trimethoxyphenyl)-1H-pyrazolo[4,3-b]-pyridin-5-yl)phenol]",IC50,[1]; Homo sapiens,34.1 nM
same,fold improvement of half-life in human liver microsomes,[4],19 fold
"COc1cc(C(=O)c2nc(-c3ccc(C)c(O)c3)[nH]c2Br)cc(OC)c1OC [Compound 29, (5-Bromo-2-(3-hydroxy-4-methylphenyl)-1H-imidazol-4-yl)-(3,4,5-trimethoxyphenyl)methanone]",IC50,[1]; Homo sapiens,80.5 nM
"COc1cc(C(=O)c2cncc(-c3ccc(C)cc3)n2)cc(OC)c1OC [Compound 35, (6-(p-Tolyl)pyrazin-2-yl)(3,4,5-trimethoxyphenyl)methanone]",IC50,[1]; Homo sapiens,4.2 nM
"COc1cc(C(=O)c2cncc(-c3ccc(C)c(O)c3)n2)cc(OC)c1OC [Compound 40a, (6-(3-Hydroxy-4-methylphenyl)pyrazin-2-yl)(3,4,5-trimethoxyphenyl)methanone]",IC50,[1]; Homo sapiens,9.2 nM
"COc1cc(C(=O)c2cncc(-c3cccc4[nH]ncc34)n2)cc(OC)c1OC [Compound 40c, (6-(1H-Indazol-4-yl)pyrazin-2-yl)(3,4,5-trimethoxyphenyl)-methanone]",IC50,[1]; Homo sapiens,33.7 nM
"COc1cc(C(=O)c2ccnc(-c3ccc(C)c(O)c3)n2)cc(OC)c1OC [Compound 46a, (2-(3-Hydroxy-4-methylphenyl)pyrimidin-4-yl)(3,4,5-trimethoxyphenyl)methanone]",IC50,[1]; Homo sapiens,8.2 nM
"COc1cc(C(=O)c2ccnc(-c3c[nH]c4ccccc34)n2)cc(OC)c1OC [Compound 46b, (2-(1H-Indol-3-yl)pyrimidin-4-yl)(3,4,5-trimethoxyphenyl)-methanone]",IC50,[1]; Homo sapiens,26.3 nM
"COc1cc(C(=O)c2cc(C)cc(-c3ccc(C)cc3)n2)cc(OC)c1OC [Compound 50a, (4-Methyl-6-(p-tolyl)pyridin-2-yl)(3,4,5-trimethoxyphenyl)-methanone]",IC50,[1]; Homo sapiens,7.7 nM
same,fold improvement of half-life in human liver microsomes,[4],3 fold
"COc1cc(C(=O)c2cc(OC)c(OC)c(OC)c2)nc(-c2ccc(C)cc2)c1 [Compound 54a, (4-Methoxy-6-(p-tolyl)pyridin-2-yl)(3,4,5-trimethoxyphenyl)-methanone]",fold improvement of half-life in human liver microsomes,[4],3 fold
"COc1cc(C(=O)c2cc(OC)c(OC)c(OC)c2)nc(-c2ccc(C)c(O)c2)c1 [Compound 55b, (6-(3-Hydroxy-4-methylphenyl)-4-methoxypyridin-2-yl)(3,4,5-trimethoxyphenyl)methanone]",fold improvement of half-life in human liver microsomes,[4],3 fold
"COc1cc(C(=O)c2nc(-c3ccc(C)c(O)c3)ccc2F)cc(OC)c1OC [Compound 60c, (3-Fluoro-6-(3-hydroxy-4-methylphenyl)pyridin-2-yl)(3,4,5-trimethoxyphenyl)methanone]",CYP1A inhibition,CYP1A,"CYP1A (HLM, phenacetin substrate): 50.9%"
same,CYP2B6 inhibition,CYP2B6,"CYP2B6 (HLM, bupropion substrate): 12%"
same,CYP2C9 inhibition,CYP2C9,"CYP2C9 (HLM, diclofenac substrate): 54.7%"
same,CYP2C19 inhibition,CYP2C19,"CYP2C19 (HLM, omeprazole substrate): 49%"
same,CYP2D6 inhibition,CYP2D6,"CYP2D6 (HLM, dextromethorphan substrate): 11.9%"
same,CYP3A inhibition,CYP3A; midazolam substrate,"CYP3A (HLM, midazolam substrate): 34.7%"
same,CYP3A inhibition,CYP3A; testosterone substrate,"CYP3A (HLM, testosterone substrate): 51.8%"
same,AMES fluctuation test,TA98,TA98: no mutation
same,AMES fluctuation test,A100,A100: no mutation
same,AMES fluctuation test,TA1535,TA1535: no mutation
same,AMES fluctuation test,TA1537,TA1537: no mutation
same,effect on tubulin polymerization,[2],strongly inhibited microtubule polymerization
same,effect on cell cycle distribution,A375/TxR cells [5],dose-dependent accumulation of cells in the G2/M phase
same,average tumor weight,A375/TxR xenograft [6]; 10 mg/kg IP,1.13 g
same,average tumor weight,A375/TxR xenograft [6]; 20 mg/kg IP,0.76 g
same,tumor necrosis (H&E of excised tumors),A375/TxR xenograft [6],highly necrotic
same,mice that developed liver metastases,A375/TxR xenograft [7]; 20 mg/kg IP,none
same,lung metastasis (H&E),A375/TxR xenograft [7]; 10 and 20 mg/kg IP,lung nodules were markedly sparse and of reduced size
same,body weight during therapy,"[8]; 10 or 20 mg/kg IP, 3 times/week, 18 days",without weight loss
same,"histology of major organs (lung, liver, kidney, heart, spleen), H&E",[8],no apparent pathological changes in the major organs
"COc1cc(C(=O)c2cc(F)cc(-c3ccc(C(F)F)cc3)c2)cc(OC)c1OC [Compound 64, (4′-(Difluoromethyl)-5-fluoro-[1,1′-biphenyl]-3-yl)(3,4,5-trimethoxyphenyl)methanone]",IC50,[1]; Homo sapiens,60.8 nM
COc1cc2c(c(OC)c1OC)-c1ccc(OC)c(=O)cc1[C@@H](NC(C)=O)CC2 [colchicine],IC50,M14/LCC6MDR1,> 1000 nM
same,effect on cell cycle distribution,A375/TxR cells [5],normal cell cycle progression
"CC(=O)O[C@H]1C(=O)[C@@]2(C)[C@H]([C@H](OC(=O)c3ccccc3)[C@]3(O)C[C@H](OC(=O)[C@H](O)[C@@H](NC(=O)c4ccccc4)c4ccccc4)C(C)=C1C3(C)C)[C@]1(OC(C)=O)CO[C@@H]1C[C@@H]2O [paclitaxel, reference compound]",effect on tubulin polymerization,[2],increased rate of tubulin polymerization
same,effect on cell cycle distribution,A375/TxR cells [5],normal cell cycle progression
same,increase of tumor volume vs vehicle,"A375/TxR xenograft [6]; 10 mg/kg IP, 3 times/week, 18 days",approximately 5.3%
same,average tumor weight,A375/TxR xenograft [6]; 10 mg/kg IP,2.1 g
same,tumor necrosis (H&E of excised tumors),A375/TxR xenograft [6],all viable
same,mice that developed liver metastases,"A375/TxR xenograft [7]; 10 mg/kg IP, vehicle 83%",83%
same,"histology of major organs (lung, liver, kidney, heart, spleen), H&E",[8],no apparent pathological changes in the major organs
"(6-(Indolin-6-yl)pyridin-2-yl)(3,4,5-trimethoxyphenyl)methanone [Compound 4b]",IC50,MDA-MB-231,5.3 ± 1 nM
same,IC50,MDA-MB-453,5.9 ± 1.4 nM
same,IC50,SKBR3,5.5 ± 1.2 nM
same,IC50,A375,5 ± 1 nM
same,IC50,M14,5.6 ± 1.4 nM
same,IC50,RPMI7951,5.9 ± 1.5 nM
same,IC50,[1]; average over six cancer cell lines,5.5 nM
same,metabolic stability in human liver microsome t1/2,"[4]; 0.5 mg/mL protein, 10 μM compound, NADPH",15 ± 1.2 min
same,metabolic stability in mouse liver microsome t1/2,[9],4.2 ± 0.00 min
